The source made the active and inactive calls. The rule behind the calls is not given here.
Experiments:
[1] = molecular target: T1, Heme oxygenase 1 (Mus musculus) (UniProt P14901); test: Induction of HO1 in mouse RAW264.7 cells at 100 nM after 6 hrs by SDS-PAGE; format: cell-based
T1 sequence (whole entry): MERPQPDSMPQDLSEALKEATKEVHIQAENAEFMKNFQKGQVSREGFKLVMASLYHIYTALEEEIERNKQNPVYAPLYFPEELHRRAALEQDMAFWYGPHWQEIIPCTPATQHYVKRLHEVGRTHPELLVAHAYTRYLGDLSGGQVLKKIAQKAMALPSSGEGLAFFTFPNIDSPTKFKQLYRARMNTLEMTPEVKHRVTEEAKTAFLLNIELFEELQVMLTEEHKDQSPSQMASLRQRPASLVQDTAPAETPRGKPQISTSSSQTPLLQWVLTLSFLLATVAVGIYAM
How it was run: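 RAW 264.7 cells exposed to compounds at 100 nM for 6 hours. Total cell lysates resolved by SDS-PAGE, immunoblotted with HO-1 antibody, ECL detection.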

[2] = system: RAW264.7; test: Antiinflammatory activity against IFN-gamma-stimulated mouse RAW264.7 cells assessed as nitrite accumulation after 24 hrs by Griess reagent method; format: functional, cell-based; conditions: RAW264.7, 24 h
How it was run: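 RAW 264.7 cells co-treated with graded compound concentrations and interferon-γ (10 ng/mL) for 24 hours; nitric oxide in supernatants measured by Griess reaction. IC50 averaged over three experiments.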

[3] = system: Lung; test: Drug level in CD1 mouse lung at 2 umol, ip after 6 hrs by HPLC/MS; format: ADME, organism-based; conditions: in vivo
How it was run: (§1)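 Female CD-1 mice dosed i.p. with 2 µmol compound in DMSO–cremophor–PBS (1:1:8). Sacrificed 6 hours later; liver, lung, whole blood and plasma collected for compound levels (tissue µmol/kg, blood/plasma µM).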

[4] = Drug uptake in CD1 mouse plasma at 2 umol, ip after 6 hrs by HPLC/MS; format: ADME, organism-based; conditions: read-out: Drug uptake; how it was run: as §1
[5] = Drug level in CD1 mouse whole blood at 2 umol, ip after 6 hrs by HPLC/MS; format: ADME, organism-based; conditions: read-out: Drug uptake; how it was run: as §1
[6] = system: Liver; test: Drug level in CD1 mouse liver at 2 umol, ip after 6 hrs by HPLC/MS; format: ADME, organism-based; conditions: in vivo; how it was run: as §1
[7] = system: Mus musculus; test: Induction of HO1 in CD1 mouse liver at 2 umol, ip after 6 hrs by SDS-PAGE; format: functional, organism-based
How it was run: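 CD-1 mice, 4 per group, given a single 2 µmol i.p. injection. Livers harvested after 6 h and homogenized. Lysates separated by SDS-PAGE, probed with HO-1 antibodies and developed by ECL.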

[8] = Stability assessed as compound remaining after 24 hrs in presence of in 10% fetal bovine serum; format: ADME; conditions: cattle
How it was run: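 Compound incubated in RAW 264.7 cell growth medium (RPMI with 10% fetal bovine serum) at 37 °C. Percentage of material remaining followed over time up to 24 h.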

SMILES | Activity [1] | IC50 [2] [nM] | Drug uptake [3] [µmol/kg] | concentration at 6 h [4] [µM] | concentration at 6 h [5] [µM] | Drug uptake [6] [µmol/kg] | Activity [7] | Activity [8]
C=C(C)[C@@H]1CC[C@]2(C(=O)OC(=O)[C@]34CC[C@@H](C(=C)C)[C@@H]3[C@H]3CC[C@@H]5[C@@]6(C)C=C(C#N)C(=O)C(C)(C)[C@@H]6CC[C@@]5(C)[C@]3(C)CC4)CC[C@]3(C)[C@H](CC[C@@H]4[C@@]5(C)C=C(C#N)C(=O)C(C)(C)[C@@H]5CC[C@]43C)[C@@H]12 [LUPANE ANHYDRIDE] | inactive | > 10000 |  |  |  |  |  | 
C=C(C)[C@@H]1CC[C@]2(C(=O)O)CC[C@]3(C)[C@H](CC[C@@H]4[C@@]5(C)C=C(C#N)C(=O)C(C)(C)[C@@H]5CC[C@]43C)[C@@H]12 | Active |  |  |  |  |  |  | 
CC1(C)CC[C@]2(C(=O)O)CC[C@]3(C)[C@H](C(=O)C=C4[C@@]5(C)C=C(C#N)C(=O)C(C)(C)[C@@H]5CC[C@]43C)[C@@H]2C1 [BARDOXOLONE] | Active | 28.3 | 0.018 | 2 | 19 | 0.041 |  | 
CC1(C)CC[C@]2(C(=O)OC(=O)[C@]34CCC(C)(C)C[C@H]3[C@H]3C(=O)C=C5[C@@]6(C)C=C(C#N)C(=O)C(C)(C)[C@@H]6CC[C@@]5(C)[C@]3(C)CC4)CC[C@]3(C)[C@H](C(=O)C=C4[C@@]5(C)C=C(C#N)C(=O)C(C)(C)[C@@H]5CC[C@]43C)[C@@H]2C1 | Active | 14.7 | 0.031 | 43 | 52 | 0.045 | Active | Active
